Where only a bound is given, the exact number is not on record here.

Results on 30 compounds are retold here after ChEMBL document CHEMBL1125181, “Naphthosultam derivatives: a new class of potent and selective 5-HT2 antagonists” (J Med Chem, 1991).

Format in all cases: cell membranes
The target in one assay is D(2) dopamine receptor (Rattus norvegicus, UniProt P61169). Briefly: The concentration required to inhibit [3H]spiperone binding to dopamine receptor D2 in rat brain membranes (in vitro). An outline of the steps: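 Rat striatal membranes (0.05 mg/mL protein) in Tris-HCl with BSA 2 mg/mL, NaCl, cinanserin 10⁻⁶ M and compound. [3H]spiperone (final 0.05 nM) added after 5 min, incubation continued 40 min. Nonspecific binding from 10⁻⁶ M sulpiride. Filtration and scintillation counting.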
Sequence of D(2) dopamine receptor (P61169 whole entry): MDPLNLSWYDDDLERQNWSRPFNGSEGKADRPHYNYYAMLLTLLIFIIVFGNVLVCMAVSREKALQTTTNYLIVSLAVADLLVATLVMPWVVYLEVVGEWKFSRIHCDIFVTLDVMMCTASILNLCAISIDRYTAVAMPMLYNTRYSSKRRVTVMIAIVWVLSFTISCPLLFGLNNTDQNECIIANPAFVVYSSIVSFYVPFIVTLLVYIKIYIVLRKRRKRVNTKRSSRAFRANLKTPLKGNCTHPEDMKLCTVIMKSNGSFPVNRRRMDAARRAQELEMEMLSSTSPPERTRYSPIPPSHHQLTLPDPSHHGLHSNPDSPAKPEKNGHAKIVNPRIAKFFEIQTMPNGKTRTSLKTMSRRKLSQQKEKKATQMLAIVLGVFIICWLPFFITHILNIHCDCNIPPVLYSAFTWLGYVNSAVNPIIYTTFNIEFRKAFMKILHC

Assay [1] concerns the target Serotonin 2 (5-HT2) receptor (Rattus norvegicus, UniProt P30994+P08909+P14842). Briefly: The concentration required to inhibit [3H]ketanserin binding to 5-hydroxytryptamine 2 receptor in rat brain membranes (in vitro). The gist of the method:
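Male Sprague-Dawley rat cortical membranes (0.15 mg/mL protein) in Tris-HCl pH 7.6 with BSA 2 mg/mL. Incubated 15 min at 37 °C with compound and [3H]ketanserin (final 0.4 nM). Nonspecific binding from 10⁻⁶ M methysergide. Filtration and scintillation counting. IC50 by nonlinear regression; mean of at least 2 runs, 6 concentrations in triplicate.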

Assay [2] addresses T1, Adrenergic receptor alpha-1 (Rattus norvegicus, UniProt P15823+P23944+P43140).
T1 sequence (P15823 whole entry): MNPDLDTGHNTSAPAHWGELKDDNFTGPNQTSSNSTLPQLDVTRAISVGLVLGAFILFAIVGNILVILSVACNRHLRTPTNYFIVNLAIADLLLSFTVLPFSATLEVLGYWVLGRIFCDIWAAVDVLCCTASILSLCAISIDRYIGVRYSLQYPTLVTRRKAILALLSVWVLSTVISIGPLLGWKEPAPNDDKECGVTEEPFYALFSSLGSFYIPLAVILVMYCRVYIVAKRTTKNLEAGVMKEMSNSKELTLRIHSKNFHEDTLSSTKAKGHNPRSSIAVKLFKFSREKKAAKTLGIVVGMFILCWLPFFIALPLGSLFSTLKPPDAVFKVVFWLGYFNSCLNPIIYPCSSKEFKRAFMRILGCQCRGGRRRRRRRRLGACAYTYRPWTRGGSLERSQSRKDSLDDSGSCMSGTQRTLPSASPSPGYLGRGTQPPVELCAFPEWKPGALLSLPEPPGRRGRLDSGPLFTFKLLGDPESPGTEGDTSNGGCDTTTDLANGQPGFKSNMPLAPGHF
T1 sequence (P23944 whole entry): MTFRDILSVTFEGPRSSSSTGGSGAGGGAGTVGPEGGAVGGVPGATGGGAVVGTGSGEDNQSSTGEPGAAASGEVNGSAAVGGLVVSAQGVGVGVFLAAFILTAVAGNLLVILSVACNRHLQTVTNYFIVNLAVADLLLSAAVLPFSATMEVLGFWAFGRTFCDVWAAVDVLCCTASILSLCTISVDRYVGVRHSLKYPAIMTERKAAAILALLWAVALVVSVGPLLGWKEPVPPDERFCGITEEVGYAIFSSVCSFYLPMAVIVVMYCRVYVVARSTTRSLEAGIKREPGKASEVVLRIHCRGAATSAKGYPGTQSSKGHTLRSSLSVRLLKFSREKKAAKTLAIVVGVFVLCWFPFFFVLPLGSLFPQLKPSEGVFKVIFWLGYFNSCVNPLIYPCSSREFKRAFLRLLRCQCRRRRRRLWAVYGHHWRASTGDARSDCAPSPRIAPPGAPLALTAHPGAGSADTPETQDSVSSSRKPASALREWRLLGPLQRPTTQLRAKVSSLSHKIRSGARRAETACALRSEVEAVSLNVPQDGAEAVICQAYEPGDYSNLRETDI
T1 sequence (P43140 whole entry): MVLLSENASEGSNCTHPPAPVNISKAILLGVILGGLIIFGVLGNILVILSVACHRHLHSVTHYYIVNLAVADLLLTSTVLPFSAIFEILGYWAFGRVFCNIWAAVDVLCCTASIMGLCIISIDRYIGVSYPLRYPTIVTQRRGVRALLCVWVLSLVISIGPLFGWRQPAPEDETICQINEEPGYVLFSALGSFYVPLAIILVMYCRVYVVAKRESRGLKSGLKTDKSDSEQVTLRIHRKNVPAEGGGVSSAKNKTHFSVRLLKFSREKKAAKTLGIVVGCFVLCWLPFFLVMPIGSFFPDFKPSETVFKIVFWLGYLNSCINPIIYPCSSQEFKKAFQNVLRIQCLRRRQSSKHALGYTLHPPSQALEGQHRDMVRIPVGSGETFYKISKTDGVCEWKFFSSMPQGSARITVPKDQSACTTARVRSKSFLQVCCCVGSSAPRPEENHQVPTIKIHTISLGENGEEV
Briefly: The concentration required to inhibit [3H]prazosin binding to Alpha-1 adrenergic receptor in rat brain membranes was measured (in vitro).

For the compound `O=S1(=O)c2cccc3cccc(c23)N1CCCN1CCC(n2c(O)nc3ccccc32)CC1`, the results for the IC50 (on D(2) dopamine receptor; in assay [1]; in assay [2]) were 46 nM, 7 nM and below 10 nM, respectively.

For `CS(=O)(=O)N(CCCN1CC=C(c2ccccc2)CC1)c1cccc2ccccc12`, the figures for the half-inhibitory concentration (IC50) (at D(2) dopamine receptor; in assay [1]; in assay [2]) were 275 nM, 5.1 nM and 75 nM, respectively.

As to `O=S1(=O)c2cccc3cccc(c23)N1CCCN1CCN(c2ccc(C(F)(F)F)cc2)CC1`, the IC50 on D(2) dopamine receptor was above 1000 nM; in assay [1], 275 nM; in assay [2] it was above 1000 nM.

As for `O=S1(=O)c2cccc3cccc(c23)N1CCN1CCN(c2ccc(F)cc2)CC1`, the IC50 in assay [1] stood at 1 nM; in assay [2], 64 nM.

In the case of `O=S1(=O)c2cccc3cccc(c23)N1CCCN1CCC(c2ccccc2)CC1`, the values for the half-inhibitory concentration (IC50) (at D(2) dopamine receptor; in assay [1]; in assay [2]) were 385 nM, 0.2 nM and 27 nM, respectively.

`COc1ccc(N2CCN(CCCN3c4cccc5cccc(c45)S3(=O)=O)CC2)cc1`: the values for the IC50 (at D(2) dopamine receptor; in assay [1]; in assay [2]) were above 1000 nM, 25 nM and above 1000 nM, respectively.

For the compound `O=C(c1ccc(F)cc1)C1CCN(CCCN2c3cccc4cccc(c34)S2(=O)=O)CC1`, the values for the IC50 (at D(2) dopamine receptor; in assay [1]; in assay [2]) were 41 nM, 0.1 nM and 7.9 nM, respectively.

For `O=S1(=O)c2cccc3cccc(c23)N1CCCN1CCN(c2ccc(Cl)cc2)CC1`, the IC50 is above 1000 nM at D(2) dopamine receptor, 5 nM in assay [1] and above 1000 nM in assay [2].

Consider `O=S1(=O)c2cccc3cccc(c23)N1CCCN1CCN(c2nsc3ccccc23)CC1`, for which the figures for the IC50 (at D(2) dopamine receptor; in assay [1]; in assay [2]) were 473 nM, 0.4 nM and 75 nM, respectively.

`CN(CCCN1CC=C(c2ccccc2)CC1)S(=O)(=O)c1cccc2ccccc12` had a concentration for half-maximal inhibition (IC50) in assay [1] above 100 nM.

`O=S1(=O)c2cccc3cccc(c23)N1CCCN1CCN(c2noc3ccccc23)CC1`: the 50% inhibitory concentration (IC50) at D(2) dopamine receptor came out at 990 nM; in assay [1], 2.3 nM; in assay [2] it was 144 nM.

For the compound `O=S1(=O)c2cccc3cccc(c23)N1CCCN1CC=C(c2ccccc2)CC1`, the 50% inhibitory concentration (IC50) on D(2) dopamine receptor was determined as 1000 nM; in assay [1], 1 nM; in assay [2] it was 192 nM.

As to `O=S1(=O)c2cccc3cccc(c23)N1CCCN1CCN(c2ccccn2)CC1`, the 50% inhibitory concentration (IC50) on D(2) dopamine receptor is above 1000 nM; in assay [1], 6.3 nM; in assay [2], 269 nM.

Turning to `O=S1(=O)c2cccc3cccc(c23)N1CCCN1CCN(c2ccc(O)cc2)CC1`, the IC50 at D(2) dopamine receptor is 508 nM; in assay [1], 0.3 nM; in assay [2], 110 nM.

With `O=[N+]([O-])c1ccc(N2CCN(CCCN3c4cccc5cccc(c45)S3(=O)=O)CC2)cc1`, the results for the half-inhibitory concentration (IC50) (at D(2) dopamine receptor; in assay [1]; in assay [2]) were above 1000 nM, 25 nM and above 1000 nM, respectively.

For `O=C1c2cccc3cccc(c23)N1CCCN1CC=C(c2ccccc2)CC1`, the IC50 was above 100 nM at D(2) dopamine receptor, 9.8 nM in assay [1] and 580 nM in assay [2].

Regarding `Cc1ccc(N2CCN(CCCN3c4cccc5cccc(c45)S3(=O)=O)CC2)cc1`, the results for the IC50 (at D(2) dopamine receptor; in assay [1]; in assay [2]) were above 1000 nM, 4 nM and 700 nM, respectively.

For the compound `CCOC(=O)c1ccc(N2CCN(CCCN3c4cccc5cccc(c45)S3(=O)=O)CC2)cc1`, the 50% inhibitory concentration (IC50) at D(2) dopamine receptor was above 1000 nM; in assay [1], 200 nM; in assay [2] it was above 1000 nM.

Take `O=S1(=O)c2cccc3cccc(c23)N1CCCN1CCN(c2ccccc2F)CC1`: the IC50 was above 1000 nM at D(2) dopamine receptor, 3 nM in assay [1] and 52 nM in assay [2].

As to `O=S(=O)(c1ccccc1)N(CCCN1CC=C(c2ccccc2)CC1)c1ccccc1`, the 50% inhibitory concentration (IC50) at D(2) dopamine receptor amounted to 80 nM; in assay [1], 10 nM; in assay [2], 35 nM.

On to `O=S1(=O)c2cccc3cccc(c23)N1CCCN1CCN(c2nc3ccccc3s2)CC1`, for which the IC50 on D(2) dopamine receptor was above 1000 nM; in assay [1], 540 nM; in assay [2], above 1000 nM.

With `O=S1(=O)c2cccc3cccc(c23)N1CCCCN1CC=C(c2ccccc2)CC1`, the half-inhibitory concentration (IC50) on D(2) dopamine receptor worked out at 55 nM; in assay [1], 2.1 nM; in assay [2], 7.8 nM.

`O=S1(=O)c2cccc3cccc(c23)N1CCCN1CCN(c2cccc(F)c2)CC1`: the concentration for half-maximal inhibition (IC50) at D(2) dopamine receptor was above 1000 nM; in assay [1], 18 nM; in assay [2], 688 nM.

`O=S1(=O)c2cccc3cccc(c23)N1CCCN1CCN(c2ccccc2)CC1`: the IC50 on D(2) dopamine receptor is above 1000 nM; in assay [1] it was 2.6 nM; in assay [2], 141 nM.

As to `O=S1(=O)N=C(N2CCN(CCCN3c4cccc5cccc(c45)S3(=O)=O)CC2)c2ccccc21`, the half-inhibitory concentration (IC50) on D(2) dopamine receptor was above 1000 nM; in assay [1], 240 nM; in assay [2], 181 nM.

Regarding `O=S1(=O)c2ccccc2-c2ccccc2N1CCCN1CC=C(c2ccccc2)CC1`, the IC50 at D(2) dopamine receptor is 110 nM; in assay [1], 10 nM; in assay [2], 10 nM.

`O=S1(=O)c2cccc3cccc(c23)N1CCCN1CCN(c2ncccn2)CC1`: the IC50 is above 1000 nM on D(2) dopamine receptor, 32 nM in assay [1] and above 1000 nM in assay [2].

For the compound `O=S1(=O)c2cccc3cccc(c23)N1CCCN1CCN(c2ccc(Br)cc2)CC1`, the IC50 at D(2) dopamine receptor is above 1000 nM; in assay [1], 7 nM; in assay [2], above 1000 nM.

Regarding `O=S1(=O)c2cccc3cccc(c23)N1CCCN1CCC(=C(c2ccc(F)cc2)c2ccc(F)cc2)CC1`, the IC50 worked out at 603 nM at D(2) dopamine receptor, 11 nM in assay [1] and 50 nM in assay [2].

As to `O=S1(=O)c2cccc3cccc(c23)N1CCN1CC=C(c2ccccc2)CC1`, the values for the half-maximal inhibitory concentration (IC50) (on D(2) dopamine receptor; in assay [1]; in assay [2]) were above 100 nM, 6.3 nM and 98 nM, respectively.

Usually IC50 stands for the point on the concentration scale where inhibition reaches its midpoint.
